The values that follow come from ChEMBL document CHEMBL1129335, “Synthesis and structure-activity relationships of 2-substituted D-tryptophan-containing peptidic endothelin receptor antagonists: importance of the C-2 substituent of the D-tryptophan residue for endothelin A and B receptor subtype selectivity” (J Med Chem, 1996).

A word on the IC50: it is the concentration needed to halve the response being measured. What is called pA2 is a measure of antagonist potency on a negative log scale. A high value points to higher antagonist potency.

The target of assay [1] is T1, Endothelin receptor type B (Sus scrofa, UniProt P35463).
T1 sequence (P35463 whole entry): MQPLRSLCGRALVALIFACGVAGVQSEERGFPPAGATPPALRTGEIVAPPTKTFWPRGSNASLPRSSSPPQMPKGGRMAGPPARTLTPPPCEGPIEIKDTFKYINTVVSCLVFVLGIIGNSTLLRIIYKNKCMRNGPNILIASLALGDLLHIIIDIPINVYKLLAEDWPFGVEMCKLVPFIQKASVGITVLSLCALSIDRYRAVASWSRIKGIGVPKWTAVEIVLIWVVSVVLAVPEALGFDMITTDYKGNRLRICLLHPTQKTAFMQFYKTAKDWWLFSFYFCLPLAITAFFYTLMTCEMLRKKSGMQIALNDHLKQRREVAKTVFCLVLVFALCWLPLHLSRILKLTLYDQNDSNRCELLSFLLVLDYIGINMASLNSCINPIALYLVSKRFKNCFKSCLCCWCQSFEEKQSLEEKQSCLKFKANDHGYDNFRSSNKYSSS
In words: Binding affinity towards endothelin B receptor in porcine cerebellum membranes. It is filed as cell membranes, Membrane. The method in brief: (§1)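 Competitive binding in porcine membranes: aortic smooth muscle for ETA and cerebellum for ETB, run by a previously reported method. Variation was generally within 10%.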

The target of assay [2] is T2, Endothelin receptor type B (Homo sapiens, UniProt P24530).
T2 sequence (P24530 whole entry): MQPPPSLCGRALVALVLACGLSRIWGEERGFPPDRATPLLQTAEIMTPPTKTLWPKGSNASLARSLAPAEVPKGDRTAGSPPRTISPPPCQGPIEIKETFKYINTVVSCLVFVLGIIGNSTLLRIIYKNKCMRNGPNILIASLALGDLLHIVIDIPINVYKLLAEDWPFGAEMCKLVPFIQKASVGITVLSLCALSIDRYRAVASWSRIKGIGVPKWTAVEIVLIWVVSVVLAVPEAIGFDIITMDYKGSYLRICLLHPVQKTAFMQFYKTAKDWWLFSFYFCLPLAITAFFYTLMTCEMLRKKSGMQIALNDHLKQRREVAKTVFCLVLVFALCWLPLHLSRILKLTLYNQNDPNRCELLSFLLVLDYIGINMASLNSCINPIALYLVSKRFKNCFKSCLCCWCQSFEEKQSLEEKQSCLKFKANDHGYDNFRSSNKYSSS
Briefly: Binding affinity towards Endothelin B receptor in human girardi heart cell membranes. In a few lines:
(§2)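 Membrane binding assay on human receptors. ETA came from the neuroblastoma-derived line SK-N-MC and ETB from Girardi heart cells. Inhibition was expressed as IC50.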

For assay [3], the target named is T3, Endothelin-1 receptor (Sus scrofa, UniProt Q29010).
T3 sequence (Q29010 whole entry): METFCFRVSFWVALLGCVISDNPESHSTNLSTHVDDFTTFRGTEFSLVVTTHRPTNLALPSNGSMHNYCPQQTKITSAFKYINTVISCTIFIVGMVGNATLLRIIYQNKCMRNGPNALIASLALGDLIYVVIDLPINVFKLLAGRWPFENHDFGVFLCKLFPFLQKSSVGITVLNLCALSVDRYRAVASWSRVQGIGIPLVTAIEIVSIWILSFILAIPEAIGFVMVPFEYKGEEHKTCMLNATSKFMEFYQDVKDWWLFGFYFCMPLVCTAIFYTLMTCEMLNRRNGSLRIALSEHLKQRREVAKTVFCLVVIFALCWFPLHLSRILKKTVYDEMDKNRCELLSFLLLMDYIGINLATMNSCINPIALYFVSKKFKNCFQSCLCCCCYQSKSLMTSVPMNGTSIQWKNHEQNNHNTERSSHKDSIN
Briefly: Binding affinity towards endothelin A receptor in porcine aortic smooth muscle membranes. The method in brief: as §1

Assay [4] has as its target T4, Endothelin-1 receptor (Homo sapiens, UniProt P25101).
T4 sequence (P25101 whole entry): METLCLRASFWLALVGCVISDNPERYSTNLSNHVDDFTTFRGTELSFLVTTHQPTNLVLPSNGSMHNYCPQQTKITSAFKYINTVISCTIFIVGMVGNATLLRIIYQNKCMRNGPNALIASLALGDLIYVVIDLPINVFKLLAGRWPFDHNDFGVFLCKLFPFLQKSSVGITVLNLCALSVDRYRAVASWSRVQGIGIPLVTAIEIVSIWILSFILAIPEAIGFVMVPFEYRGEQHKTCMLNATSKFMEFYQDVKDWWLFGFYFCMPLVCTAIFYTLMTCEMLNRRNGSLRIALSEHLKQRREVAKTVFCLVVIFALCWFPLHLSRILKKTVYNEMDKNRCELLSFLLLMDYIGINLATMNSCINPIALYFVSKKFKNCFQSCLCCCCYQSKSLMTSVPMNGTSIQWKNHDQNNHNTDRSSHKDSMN
In words: Binding affinity towards Endothelin A receptor in human neuroblastoma-derived cell line SK-N-MC membranes. Type of assay: cell-based. In a few lines:
as §2

Assay [5] is described as follows: Ability to antagonize ET-A mediated vasoconstrictor activity in isolated porcine coronary arteries. Type of assay: functional. The settings on record: read-out: pA2 (converted). In a few lines:
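Isolated porcine coronary artery rings were contracted with ET-1, an ETA-mediated response, following a reported method. Antagonism was quantified as a pA2 value.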

Assay [6] can be described thus: Ability to antagonize ET-1 mediated constriction in rabbit pulmonary arteries. Type of assay: functional, Oryctolagus cuniculus.
Assay [7] addresses T2, Endothelin receptor type B. Briefly: Binding affinity rowards Endothelin B receptor in human girardi heart cell membranes. In a few lines: as §2
Assay [8] can be described thus: Antagonistic activity against Endothelin B receptor by BQ-3020 induced constriction in isolated rabbit pulmonary arteries. It is filed as functional. The settings on record: Oryctolagus cuniculus; read-out: pA2 (converted). In a few lines:
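Isolated rabbit pulmonary arteries were contracted with the ETB-selective agonist BQ-3020, following a previously reported protocol. Antagonist potency was given as pA2.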

A short description of assay [9]: Inhibitory activity against ET 1 induced calcium increase in human Girardi heart cells. It is filed as functional, cell-based. The method in brief:
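Intracellular Ca2+ rise in intact human Girardi heart cells was induced by ET-1, run by a reported method. Inhibition was expressed as IC50. Compounds were also applied alone at 100 µM to check for any rise in [Ca2+]i.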

As to `O=C(O)C[C@H]1NC(=O)[C@@H](Cc2c(Br)[nH]c3ccccc23)NC(=O)[C@H](C2CC2)NC(=O)[C@@H](C2CCCC2)NC(=O)[C@@H]2CCCN2C1=O`, the IC50 in assay [1] was found to be 15 nM; in assay [2] (heart), 29 nM; in assay [3], 4.9 nM; in [4] (sk-n-mc), 8.6 nM. Besides, the Kb in assay [5] is 31.6 nM. The compound further came in with a pA2 in assay [6] of 5.7.
With `Cc1[nH]c2ccccc2c1C[C@H]1NC(=O)[C@H](C2CC2)NC(=O)[C@@H](C2CCCC2)NC(=O)[C@@H]2CCCN2C(=O)[C@@H](CC(=O)O)NC1=O`, the IC50 in assay [1] was 59 nM; in assay [2] (heart), 130 nM; in [3] it was 1.8 nM; in assay [4] (sk-n-mc) it was 2.9 nM.
On to `CCSCC(NC(=O)[C@@H](Cc1c(Br)[nH]c2ccccc12)NC(=O)C(CC(C)C)NC(=O)N1[C@H](C)CCC[C@@H]1C)C(=O)O` (some centres undefined), for which the IC50 worked out at 1.8 nM in [1], 3.6 nM in [7], 1.9 nM in assay [3] and 6.4 nM in assay [4].
Consider `CCCCC(NC(=O)[C@@H](Cc1c(C#N)[nH]c2ccccc12)NC(=O)C(NC(=O)N1[C@H](C)CCC[C@@H]1C)C(C)C)C(=O)O` (some centres undefined), for which the IC50 came to 2.3 nM in assay [1], 5 nM in assay [2], 2400 nM in [4] and 4 nM in [9]. For the same compound, the Kb in assay [8] was 3.16 nM.
For `CSCCC(NC(=O)[C@@H](Cc1c(C)[nH]c2ccccc12)NC(=O)C(NC(=O)N1[C@H](C)CCC[C@@H]1C)C1CC1)C(=O)O` (some centres undefined), the IC50 in [1] came out at 2.9 nM; in assay [2] it was 4 nM; in [3] it was 1 nM; in assay [4] it was 3 nM.
On to `CCCCC(NC(=O)[C@@H](Cc1c(Br)[nH]c2ccccc12)NC(=O)C(NC(=O)N1[C@H](C)CCC[C@@H]1C)C1CC1)C(=O)O` (some centres undefined), for which the IC50 in assay [1] was 0.81 nM; in assay [2], 1.1 nM; in assay [3], 3.8 nM; in assay [4], 13 nM. Also, in assay [5], the Kb was 12.6 nM. The compound further returned a pA2 in [6] of 6.4.
